# In ChEMBL document CHEMBL1932971, “Synthesis of uriedo and thiouriedo derivatives of peptide conjugated heterocycles - A new class of promising antimicrobials” (2012):
# Numbered stars: 1 amine (or outer) side, 2 acyl side, 3 side chain; on linkers, the order of the positions; unused ones are H or OH. Peptide text beside a SMILES is read from it. * marks the point of attachment. Piperazinyl(4-(2,3-Cl2Ph)) = Clc1cccc(N2CCN(*)CC2)c1Cl; Thiocarbamoyl(4-MeOPh) = COc1ccc(NC(=S)*)cc1; NH(4-MeO-phenyl) = COc1ccc(N*)cc1; NH(4-Cl-phenyl) = Clc1ccc(N*)cc1; X1 = Fc1ccc2c(C3CCN(*)CC3)noc2c1; CO = O=C([*:1])[*:2]
# Columns and labels:
# Type in all cases: functional
# Conditions in all cases: read-out: DIZ
# Aspergillus flavus = assay: Antifungal activity against Aspergillus flavus at 30 ug/ml after 72 hrs by agar well diffusion method
# In short: (§1)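 Fungal well diffusion. Inocula were subcultured in nutrient broth for one day, then spread on solidified medium. Compounds were made as a 1 mg/mL DMSO stock and diluted to 30 µg/mL final. Each 6 mm well got 0.1 mL. Controls were bavistin (reference) and DMSO (negative). Plates stood for 3 days at room temperature. Inhibition zone was measured in mm as the mean of three determinations.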
# Escherichia coli = assay: Antibacterial activity against Escherichia coli at 30 ug/ml after 24 hrs by agar well diffusion method
# In short: (§2)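 Agar well diffusion. Inocula were grown in nutrient broth at 37 °C for 24 h, then subcultured in nutrient broth at room temperature. Compounds were made as a 1 mg/mL DMSO stock and diluted to 30 µg/mL final. Nutrient agar plates were spread-inoculated and 6 mm wells each got 0.1 mL. Controls were amoxicillin (reference) and DMSO (negative). Incubation was 24 h at 37 °C. Inhibition zone was measured in mm as the mean of three determinations.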
# Klebsiella pneumoniae = assay: Antibacterial activity against Klebsiella pneumoniae at 30 ug/ml after 24 hrs by agar well diffusion method; in short: as §2
# Aspergillus niger = assay: Antifungal activity against Aspergillus niger at 30 ug/ml after 72 hrs by agar well diffusion method; in short: as §1
# Staphylococcus aureus = assay: Antibacterial activity against coagulase-positive Staphylococcus aureus at 30 ug/ml after 24 hrs by agar well diffusion method; in short: as §2
# Xanthomonas oryzae = assay: Antibacterial activity against Xanthomonas oryzae at 30 ug/ml after 24 hrs by agar well diffusion method
# Fusarium oxysporum = assay: Antifungal activity against Fusarium oxysporum at 30 ug/ml after 72 hrs by agar well diffusion method; in short: as §1
SMILES,zone of inhibition at 30 µg/mL (Aspergillus flavus),zone of inhibition at 30 µg/mL (Escherichia coli),zone of inhibition at 30 µg/mL (Klebsiella pneumoniae),zone of inhibition at 30 µg/mL (Aspergillus niger),zone of inhibition at 30 µg/mL (Staphylococcus aureus),zone of inhibition at 30 µg/mL (Xanthomonas oryzae),zone of inhibition at 30 µg/mL (Fusarium oxysporum)
COc1ccc(NC(=O)NCC(=O)N[C@@H](Cc2ccccc2)C(=O)NCC(=O)N[C@@H](Cc2ccccc2)C(=O)N2CCC[C@H]2C(=O)N2CCC(c3noc4cc(F)ccc34)CC2)cc1 ({NH(4-MeO-phenyl)-CO}-GFGFP-X1),29 mm,30 mm,30 mm,35 mm,28 mm,30 mm,32 mm
COc1ccc(NC(=S)NCC(=O)N[C@H](C(=O)NCC(=O)N[C@H](C(=O)N2CCC[C@H]2C(=O)N2CCC(c3noc4cc(F)ccc34)CC2)C(C)C)C(C)C)cc1 ({Thiocarbamoyl(4-MeOPh)}-GVGVP-X1),26 mm,28 mm,26 mm,31 mm,24 mm,28 mm,26 mm
O=C(Nc1ccccc1F)N[C@@H](Cc1c[nH]c2ccccc12)C(=O)N1CCN(c2cccc(Cl)c2Cl)CC1,11 mm,9 mm,10 mm,10 mm,11 mm,9 mm,7 mm
"COc1ccc(NC(=S)NCC(=O)NCC(=O)N[C@@H](Cc2ccccc2)C(=O)N2CCC[C@H]2C(=O)N2CCN(c3cccc(Cl)c3Cl)CC2)cc1 ({Thiocarbamoyl(4-MeOPh)}-GGFP-{Piperazinyl(4-(2,3-Cl2Ph))})",22 mm,23 mm,20 mm,29 mm,18 mm,21 mm,24 mm
O=C(Nc1ccccc1F)N[C@@H](Cc1c[nH]c2ccccc12)C(=O)N1CCC(c2noc3cc(F)ccc23)CC1,9 mm,11 mm,8 mm,12 mm,8 mm,11 mm,8 mm
O=C(CNC(=O)Nc1ccc(Cl)cc1)NCC(=O)N[C@@H](Cc1ccccc1)C(=O)N1CCC[C@H]1C(=O)N1CCC(c2noc3cc(F)ccc23)CC1 ({NH(4-Cl-phenyl)-CO}-GGFP-X1),26 mm,28 mm,23 mm,31 mm,21 mm,25 mm,28 mm
"COc1ccc(NC(=O)NCC(=O)NCC(=O)N[C@@H](Cc2ccccc2)C(=O)N2CCC[C@H]2C(=O)N2CCN(c3cccc(Cl)c3Cl)CC2)cc1 ({NH(4-MeO-phenyl)-CO}-GGFP-{Piperazinyl(4-(2,3-Cl2Ph))})",19 mm,25 mm,18 mm,26 mm,16 mm,23 mm,22 mm
O=C([C@H](Cc1c[nH]c2ccccc12)NC(=S)Nc1ccccc1F)N1CCC(c2noc3cc(F)ccc23)CC1,10 mm,13 mm,9 mm,13 mm,9 mm,12 mm,7 mm
